Assay [1] deals with Mycolicibacterium smegmatis. Briefly: Antimycobacterial activity against Mycobacterium smegmatis atR2 assessed as decrease in drug resistance development at 5 ug/disc after 2 to 3 days by paper disc method. It counts as functional, organism-based. Summed up:
(§1)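 Mutant M. smegmatis strains were grown in Middlebrook 7H9/OADC/Tween/glycerol to OD600 1.2. Cultures were diluted 1:9:10 (culture:water:M290) and overlaid on M290 agar. Commercial or impregnated paper discs were applied and plates incubated 2–3 days at 37 °C. Inhibition halos were measured to 1 mm, run in triplicate, mean ± SD.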

In assay [2] the test system is Mycolicibacterium smegmatis. Kind of assay: Antimycobacterial activity against Mycobacterium smegmatis atR1 assessed as decrease in drug resistance development at 5 ug/disc after 2 to 3 days by paper disc method. It counts as functional, organism-based. Summed up: as §1
For assay [3], the system named is Mycolicibacterium smegmatis. Kind of assay: Antimycobacterial activity against Mycobacterium smegmatis atR37 assessed as decrease in drug resistance development at 5 ug/disc after 2 to 3 days by paper disc method. It is filed as functional, organism-based. Summed up: (§2)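 Drug-resistant M. smegmatis mc2 155 mutants, isolated on M290 agar with 3.5-4× MIC of compound and resistance re-confirmed, grown in Middlebrook 7H9 (OADC, 0.1% Tween-80, 0.4% glycerol) to OD600 1.2. Diluted 1:9:10 culture:water:M290 and poured as top layer on M290 agar. Impregnated paper discs applied; 37 °C for 2–3 days. Halos measured to nearest 1 mm; triplicates, mean ± SD versus control strain.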

The test system of assay [4] is Mycolicibacterium smegmatis. Kind of assay: Antimycobacterial activity against Mycobacterium smegmatis atR17 assessed as decrease in drug resistance development at 5 ug/disc after 2 to 3 days by paper disc method. It counts as functional, organism-based. Summed up: as §1
For assay [5], the system named is Mycolicibacterium smegmatis. Briefly: Antimycobacterial activity against Mycobacterium smegmatis atR33 assessed as decrease in drug resistance development at 5 ug/disc after 2 to 3 days by paper disc method. It is filed as functional, organism-based. Summed up:
as §2

The subject of assay [6] is Mycolicibacterium smegmatis. Kind of assay: Antimycobacterial activity against Mycobacterium smegmatis atR10 assessed as decrease in drug resistance development at 5 ug/disc after 2 to 3 days by paper disc method. It counts as functional, organism-based. Summed up: as §1
Assay [7] relates to Mycolicibacterium smegmatis. Briefly: Antimycobacterial activity against Mycobacterium smegmatis atR11 assessed as decrease in drug resistance development at 5 ug/disc after 2 to 3 days by paper disc method. It is filed as functional, organism-based. In a few lines:
as §1

Assay [8] concerns Mycolicibacterium smegmatis. Kind of assay: Antimycobacterial activity against Mycobacterium smegmatis atR14 assessed as decrease in drug resistance development at 5 ug/disc after 2 to 3 days by paper disc method. It is filed as functional, organism-based. Summed up: as §1
Assay [9] relates to Mycolicibacterium smegmatis MC2 155. Briefly: Inhibition of STPK in Mycobacterium smegmatis MC2 155 expressing aminoglycoside phophotransferase-8 assessed as growth inhibition at 350 microg/disk after 18 hrs by paper disk method.
Assay [10] has as its system Mycolicibacterium smegmatis. Briefly: Antimycobacterial activity against Mycobacterium smegmatis atR19 assessed as decrease in drug resistance development at 5 ug/disc after 2 to 3 days by paper disc method. It counts as functional, organism-based. Summed up:
as §1

Assay [11] has as its system Mycolicibacterium smegmatis. Kind of assay: Antimycobacterial activity against Mycobacterium smegmatis atR8 assessed as decrease in drug resistance development at 5 ug/disc after 2 to 3 days by paper disc method. It counts as functional, organism-based. In a few lines:
as §2

For assay [12], the system named is Mycolicibacterium smegmatis. Kind of assay: Antimycobacterial activity against Mycobacterium smegmatis atR40 assessed as decrease in drug resistance development at 5 ug/disc after 2 to 3 days by paper disc method. It is filed as functional, organism-based. In a few lines: as §2
The subject of assay [13] is Mycolicibacterium smegmatis. Kind of assay: Antimycobacterial activity against Mycobacterium smegmatis atR10 in liquid medium after 48 hrs by two-fold serial dilution method. Particulars: atR10, 48 h. It is filed as functional. In a few lines: (§3)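 M. smegmatis resistant mutants were isolated on M290 agar containing 3.5-4× MIC of the test compound at 30°C and resistance was reconfirmed. MIC was then run in Lemco-Tw broth (Tween-80 0.05%). An overnight culture was diluted 1:200, and two-fold serial dilutions in DMSO were added. Plates were incubated at 37°C and 250 rpm for 48 h. MIC was read as the lowest concentration with no visible growth.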

The subject of assay [14] is Mycolicibacterium smegmatis. Kind of assay: Antimycobacterial activity against Mycobacterium smegmatis atR40 in liquid medium after 48 hrs by two-fold serial dilution method. It counts as functional. Particulars: atR40, 48 h. Summed up:
as §3

For assay [15], the system named is Mycolicibacterium smegmatis. Kind of assay: Antimycobacterial activity against Mycobacterium smegmatis atR1 in liquid medium after 48 hrs by two-fold serial dilution method. As to conditions: atR1, 48 h. It counts as functional. In a few lines:
as §3

For assay [16], the system named is Mycolicibacterium smegmatis. Briefly: Antimycobacterial activity against Mycobacterium smegmatis atR19 in liquid medium after 48 hrs by two-fold serial dilution method. It counts as functional. Particulars: atR19, 48 h. In a few lines: as §3
In assay [17] the test system is Mycolicibacterium smegmatis. Kind of assay: Antimycobacterial activity against Mycobacterium smegmatis atR9 assessed as decrease in drug resistance development at 100 nmol/disc after 2 to 3 days by paper disc method. It is filed as functional, organism-based. In a few lines:
as §2

In assay [18] the test system is Mycolicibacterium smegmatis. Briefly: Antimycobacterial activity against Mycobacterium smegmatis atR10 assessed as decrease in drug resistance development at 100 nmol/disc after 2 to 3 days by paper disc method. It is filed as functional, organism-based. In a few lines: as §1
Assay [19] deals with Mycolicibacterium smegmatis. Kind of assay: Antimycobacterial activity against Mycobacterium smegmatis atR11 in liquid medium after 48 hrs by two-fold serial dilution method. It is filed as functional. Particulars: atR11, 48 h. Summed up: as §3
Assay [20] has as its system Mycolicibacterium smegmatis. Briefly: Antimycobacterial activity against Mycobacterium smegmatis atR8 in liquid medium after 48 hrs by two-fold serial dilution method. It is filed as functional. Particulars: atR8, 48 h. Summed up:
as §3

For assay [21], the system named is Mycobacterium tuberculosis. Briefly: Antimycobacterial activity against Mycobacterium tuberculosis H37Rv in liquid medium. It is filed as functional. Summed up:
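M. tuberculosis H37Rv; MIC determined in liquid medium on the automated Bactec MGIT 960 system.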

Assay [22] relates to Mycolicibacterium smegmatis MC2 155. Briefly: Inhibition of STPK in Mycobacterium smegmatis MC2 155 expressing aminoglycoside phophotransferase-8 assessed as growth inhibition at 50 nmol/disk after 18 hrs in presence of kanamycin by paper disk method.
The test system of assay [23] is Mycolicibacterium smegmatis. Briefly: Antimycobacterial activity against Mycobacterium smegmatis atR37 in liquid medium after 48 hrs by two-fold serial dilution method. It is filed as functional. As to conditions: atR37, 48 h. Summed up:
as §3

Assay [24] concerns Mycolicibacterium smegmatis. Briefly: Antimycobacterial activity against Mycobacterium smegmatis atR40 assessed as decrease in drug resistance development at 100 nmol/disc after 2 to 3 days by paper disc method. It counts as functional, organism-based. Summed up:
as §2

Assay [25] concerns Mycolicibacterium smegmatis. Kind of assay: Antimycobacterial activity against Mycobacterium smegmatis atR11 assessed as decrease in drug resistance development at 100 nmol/disc after 2 to 3 days by paper disc method. It counts as functional, organism-based. In a few lines:
as §1

Assay [26] concerns Mycolicibacterium smegmatis. Kind of assay: Antimycobacterial activity against Mycobacterium smegmatis MC2 155 in solid medium by two-fold serial dilution method. It is filed as functional. Summed up:
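M290 soybean-casein agar plates carried two-fold compound dilutions, 8–64 or 8–128 µg/ml, some with extra 20 or 25 µg/ml plates.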

Assay [27] relates to Mycolicibacterium smegmatis. Briefly: Antimycobacterial activity against Mycobacterium smegmatis atR19 assessed as decrease in drug resistance development at 100 nmol/disc after 2 to 3 days by paper disc method. It is filed as functional, organism-based. Summed up:
as §1

In assay [28] the test system is Mycolicibacterium smegmatis. Briefly: Antimycobacterial activity against Mycobacterium smegmatis MC2 155 in liquid medium after 48 hrs by two-fold serial dilution method. It counts as functional. As to conditions: MC2 155, 48 h. Summed up: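 M. smegmatis mc2 155 grown overnight in Lemco-Tw broth, diluted 1:200 in fresh broth. […] Top wells could carry 4% DMSO. Incubated 48 h at 37 °C with shaking at 250 rpm. MIC is the lowest concentration with no visible growth.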

Assay [29] concerns Mycolicibacterium smegmatis. Kind of assay: Antimycobacterial activity against Mycobacterium smegmatis atR14 in liquid medium after 48 hrs by two-fold serial dilution method. It is filed as functional. Particulars: atR14, 48 h. In a few lines:
as §3

Assay [30] concerns Mycolicibacterium smegmatis. Kind of assay: Antimycobacterial activity against Mycobacterium smegmatis atR33 in liquid medium after 48 hrs by two-fold serial dilution method. It counts as functional. Particulars: atR33, 48 h. Summed up: as §3
For assay [31], the system named is Mycolicibacterium smegmatis. Kind of assay: Antimycobacterial activity against Mycobacterium smegmatis atR1 assessed as decrease in drug resistance development at 100 nmol/disc after 2 to 3 days by paper disc method. It counts as functional, organism-based. Summed up:
as §1

The subject of assay [32] is Mycolicibacterium smegmatis. Kind of assay: Antimycobacterial activity against Mycobacterium smegmatis atR17 in liquid medium after 48 hrs by two-fold serial dilution method. It is filed as functional. As to conditions: atR17, 48 h. Summed up:
as §3

For assay [33], the system named is Mycolicibacterium smegmatis. Kind of assay: Antimycobacterial activity against Mycobacterium smegmatis atR14 assessed as decrease in drug resistance development at 100 nmol/disc after 2 to 3 days by paper disc method. It is filed as functional, organism-based. In a few lines:
as §1

Assay [34] deals with Mycolicibacterium smegmatis. Briefly: Antimycobacterial activity against Mycobacterium smegmatis atR9 in liquid medium after 48 hrs by two-fold serial dilution method. It counts as functional. As to conditions: atR9, 48 h. Summed up: as §3
Assay [35] deals with Mycolicibacterium smegmatis. Briefly: Antimycobacterial activity against Mycobacterium smegmatis atR2 assessed as decrease in drug resistance development at 100 nmol/disc after 2 to 3 days by paper disc method. It is filed as functional, organism-based. In a few lines: as §1
In assay [36] the test system is Mycolicibacterium smegmatis. Briefly: Antimycobacterial activity against Mycobacterium smegmatis atR37 assessed as decrease in drug resistance development at 100 nmol/disc after 2 to 3 days by paper disc method. It counts as functional, organism-based. In a few lines:
as §2

The subject of assay [37] is Mycolicibacterium smegmatis. Kind of assay: Antimycobacterial activity against Mycobacterium smegmatis atR2 in liquid medium after 48 hrs by two-fold serial dilution method. It is filed as functional. As to conditions: atR2, 48 h. Summed up:
as §3

In assay [38] the test system is Mycolicibacterium smegmatis. Kind of assay: Antimycobacterial activity against Mycobacterium smegmatis atR8 assessed as decrease in drug resistance development at 100 nmol/disc after 2 to 3 days by paper disc method. It counts as functional, organism-based. In a few lines:
as §2

Assay [39] relates to Mycolicibacterium smegmatis. Briefly: Antimycobacterial activity against Mycobacterium smegmatis atR33 assessed as decrease in drug resistance development at 100 nmol/disc after 2 to 3 days by paper disc method. It counts as functional, organism-based. In a few lines: as §1
Assay [40] concerns Mycolicibacterium smegmatis. Kind of assay: Antimycobacterial activity against Mycobacterium smegmatis atR17 assessed as decrease in drug resistance development at 100 nmol/disc after 2 to 3 days by paper disc method. It counts as functional, organism-based. Summed up: as §1

In brackets after ≈: the same amount, converted by molar mass. Activity calls are given as the source filed them. No cut-off for these calls is given here.

Take `NC[C@H]1O[C@H](O[C@H]2[C@H](O)[C@@H](O[C@H]3O[C@H](CO)[C@@H](O)[C@H](N)[C@H]3O)[C@H](N)C[C@@H]2N)[C@H](O)[C@@H](O)[C@@H]1O`: the result in assay [1], in assay [2], in [3], in assay [4], in assay [5] and in assay [6] was Active. Besides, the result in [7], in assay [8], in assay [10], in assay [11] and in assay [12] was Active. In assay [9], the inhibition zone (IZ) worked out at 9.3 mm.
Turning to `Cc1cn(-c2nnc3ncc(SC(C)C)n3n2)cn1`, the MIC (as a rule, the lowest concentration found to suppress growth) in assay [13] was determined as 256 µg/mL (≈ 930 µM); in assay [14] it was 128 µg/mL (≈ 465 µM); in assay [15], 128 µg/mL (≈ 465 µM); in assay [16] it was 128 µg/mL (≈ 465 µM); in assay [19], 256 µg/mL (≈ 930 µM); in assay [20], 256 µg/mL (≈ 930 µM). The MIC in assay [21] came to 90.8 µM (≈ 25 µg/mL); in [23], 128 µg/mL (≈ 465 µM); in assay [26], 90.8 µM (≈ 25 µg/mL); in assay [28], 232 µM (≈ 64 µg/mL); in assay [29], 128 µg/mL (≈ 465 µM); in [30] it was 128 µg/mL (≈ 465 µM). Moreover, the MIC in [32], in assay [34] and in assay [37] was 128 µg/mL (≈ 465 µM) throughout. Also, the outcome in [17], in assay [18], in [24], in assay [25], in assay [27] and in [31] was inactive. The result in [33], in [38], in assay [39] and in assay [40] was inactive. Also, in assay [22], the inhibition zone (IZ) turned out to be 13 mm. Further, the outcome in [35] and in [36] was Active.

For the origin of these results see ChEMBL document CHEMBL4359813, “Synthesis and antimycobacterial activity of imidazo[1,2-b][1,2,4,5]tetrazines” (2019).
